Measured values: ChEMBL document CHEMBL3804783, “Identification of a Small Molecule Cyclophilin D Inhibitor for Rescuing Aβ-Mediated Mitochondrial Dysfunction” (ACS Med Chem Lett, 2016)

How the values were obtained:
[1] = Effect on mouse brain cortical mitochondrial swelling at 10 to 100 uM incubated for 5 mins by spectrophotometric analysis; type: ADME, Mitochondria
Outline: (§1)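 Cortical mitochondria isolated from mice (100 μg) kept on ice for 5 min with or without inhibitor. Swelling then triggered by adding 200 μM Ca2+ to the reaction buffer and compared with vehicle-treated mitochondria.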

SK-N-SH [2] = assay: Effect on ATP level in human SK-N-SH cells at 10 to 20 uM after 48 hrs by bioluminescence analysis; type: ADME, cell-based
Outline: (§2)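 SK-N-SH cells given 5 μM oligomeric Aβ1–42 together with 10 or 20 μM inhibitor, 1 μM CsA, or vehicle. Controls were Aβ alone and cells without Aβ. After 48 h, ATP level or CcO enzymatic activity measured in cell lysates.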

SK-N-SH [3] = assay: Cytotoxicty against human SK-N-SH cells at 5 to 100 uM after 48 hrs by MTT assay; type: cell-based
Outline: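 SK-N-SH cells exposed at 37 °C for 48 h to 0, 5, 10, 25, 50 or 100 μM inhibitor diluted in culture medium, with vehicle as 0. Survival and toxicity read by MTT reduction.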

SK-N-SH [4] = assay: Effect on cytochrome c oxidase activity in human SK-N-SH cells at 10 to 20 uM after 48 hrs by spectrophotometrical analysis; type: ADME, cell-based; outline: as §2
[5] = target: Peptidyl-prolyl cis-trans isomerase F, mitochondrial (Mus musculus) (UniProt Q99KR7); assay: Inhibition of cyclophilin D in mouse brain cortical mitochondria assessed as suppression of calcium-induced mitochondrial swelling incubated for 5 mins by spectrophotometric analysis; outline: as §1
Chain of Peptidyl-prolyl cis-trans isomerase F, mitochondrial (Mus musculus) (Q99KR7 whole entry): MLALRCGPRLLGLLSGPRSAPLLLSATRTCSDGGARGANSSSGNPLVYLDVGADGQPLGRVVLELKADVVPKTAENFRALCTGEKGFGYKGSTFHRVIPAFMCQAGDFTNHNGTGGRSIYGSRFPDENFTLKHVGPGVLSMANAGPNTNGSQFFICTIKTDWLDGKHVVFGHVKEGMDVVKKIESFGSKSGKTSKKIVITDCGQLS

## Cc1nc(-c2ccc(OCC(C)C)c(C#N)c2)sc1C(=O)Nc1ccc(S(N)(=O)=O)cc1
[1]
  Activity: Non-toxic
SK-N-SH [2]
  Activity: Non-toxic
SK-N-SH [3]
  Activity: Non-toxic
SK-N-SH [4]
  Activity: Non-toxic
[5]
  inhibition: Dose-dependent effect
